According to ChEMBL document CHEMBL1151790, “Novel angular furoquinolinones bearing flexible chain as antitumor agent: design, synthesis, cytotoxic evaluation, and DNA-binding studies” (Bioorg Med Chem, 2008):
pIC50: −log10 of the molar value. Activity calls are given as the source filed them. No cut-off for these calls is given here.

Key:
K562 = assay: Cytotoxicity against human K562 cells by MTT assay; format: functional, cell-based
Summary of the method: (§1)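 Cells run without irradiation; cytotoxicity read by microculture tetrazolium–formazan (MTT) method, reported as IC50.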

Escherichia coli [1] = assay: Induction of DNA cleavage activity in Escherichia coli pBR322 DNA by gel electrophoresis
Summary of the method: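 Plasmid pBR322 DNA (25 ng/µL) incubated with compound at several concentrations in Tris–HCl (20 mM, pH 7.5), 25 °C, 12 h, no irradiation. Products resolved on 1% agarose with ethidium bromide staining; supercoiled (I), nicked (II), linear (III) forms scored; triplicate.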

DNA [2] = assay: Binding affinity to calf thymus DNA by fluorescence quenching technique; format: nucleic-acid assay; settings: Bos taurus
Summary of the method: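 Calf-thymus DNA held at 50 µM with compound at […] in Tris–HCl (30 mM, pH 7.5); matching compound-only samples served as controls. Solutions […] 1 day at 25 °C in the dark, then fluorescence wavelength and intensity area measured.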

P388 = assay: Cytotoxicity against mouse P388 cells by MTT assay; format: functional, cell-based; summary of the method: as §1
[3] = Cytotoxicity against human QGY cells by MTT assay; format: functional, cell-based; summary of the method: as §1
Escherichia coli [4] = assay: Induction of DNA photocleavage activity in Escherichia coli pBR322 DNA assessed as form 3 linear in presence of irradiation by gel electrophoresis
Summary of the method: (§2)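 pBR322 DNA (25 ng/µL) with compound at several concentrations in Tris–HCl (20 mM, pH 7.5), irradiated 2 h. Analysed on 1% agarose gel with ethidium bromide; supercoiled form I, nicked form II, linear form III; triplicate runs.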

HeLa = assay: Cytotoxicity against human HeLa cells by MTT assay; format: functional, cell-based; summary of the method: as §1
Escherichia coli [5] = assay: Induction of DNA photocleavage activity in Escherichia coli pBR322 DNA assessed as form 2 […] in presence of irradiation by gel electrophoresis; summary of the method: as §2
A549 = assay: Cytotoxicity against human A549 cells by SRB assay; format: functional, cell-based
Summary of the method: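 Cells run without irradiation; cytotoxicity read by sulforhodamine B dye staining, reported as IC50.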

DNA [6] = assay: Binding affinity to calf thymus DNA by circular dichroism spectra; format: nucleic-acid assay; settings: Bos taurus
Summary of the method: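 CD spectra recorded on 10 µM compound with 100 µM calf-thymus DNA in Tris–HCl buffer (pH 7.0), 1-cm quartz cell, 200–600 nm; buffer-alone spectrum subtracted. DNA checked protein-free by A260/A280 1.8–1.9 and quantified from 260 nm absorbance.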

Activity (Escherichia coli [1])	Kb (DNA [2])	Activity (Escherichia coli [4])	Activity (Escherichia coli [5])	Activity (DNA [6])	Structure (SMILES)	pIC50 (K562)	pIC50 (P388)	pIC50 [3]	pIC50 (HeLa)	pIC50 (A549)
inactive	2.53 ×10⁵ /M	–	–	–	Cc1oc2ccc3c(C)cc(=O)n(CCCN(C)C)c3c2c1C	4.15	4.34	4.13	4.46	4.53
–	2.79 ×10⁵ /M	–	–	–	CCn1c(=O)cc(C)c2ccc3oc(C)c(C)c3c21	< 4.00	< 4.00	< 4.00	< 4.00	< 4.00
–	3.18 ×10⁵ /M	–	–	–	Cc1oc2ccc3c(C)cc(=O)n(CC[N+](C)(C)C)c3c2c1C	–	–	–	4.31	–
–	2.06 ×10⁵ /M	–	–	–	Cc1oc2ccc3c(C)cc(=O)n(CC#N)c3c2c1C	< 4.00	< 4.00	< 4.00	< 4.00	< 4.00
inactive	1.58 ×10⁵ /M	Active	Active	–	Cc1oc2ccc3c(C)cc(=O)n(CC(=O)NCCN(C)C)c3c2c1C	–	4.84	–	4.68	4.69
inactive	2.66 ×10⁵ /M	Active	Active	Active	Cc1oc2ccc3c(C)cc(=O)n(CCN(C)C)c3c2c1C	4.25	4.29	4.14	4.41	4.52

Continued, compound first:

Structure (SMILES)	Activity (Escherichia coli [1])	Kb (DNA [2])	Activity (Escherichia coli [4])	Activity (Escherichia coli [5])	Activity (DNA [6])	pIC50 (K562)	pIC50 (P388)	pIC50 [3]	pIC50 (HeLa)	pIC50 (A549)
Cc1oc2ccc3c(C)cc(=O)[nH]c3c2c1C	inactive	2.57 ×10⁵ /M	Active	Active	–	< 4.00	< 4.00	4.00	4.05	4.00
CCOC(=O)Cn1c(=O)cc(C)c2ccc3oc(C)c(C)c3c21	–	2.54 ×10⁵ /M	–	–	–	< 4.00	< 4.00	< 4.00	< 4.00	< 4.00
Cc1oc2ccc3c(C)cc(=O)n(CC(=O)O)c3c2c1C	–	2.69 ×10⁵ /M	–	–	–	–	–	–	< 4.00	–
Cc1oc2ccc3c(C)cc(=O)n(Cc4ccccc4)c3c2c1C	–	3.15 ×10⁵ /M	–	–	–	< 4.00	< 4.00	< 4.00	< 4.00	< 4.00
